AI-2 QS modul: modulators of Vibrio harveyi AI-2 quorum sensing system | Vibrio harveyi JMH597 AI-2 luminescence/OD600 ratio, 9 h; active compounds read low; strain lacks LuxN and CqsS sensors; 0 = neutral-control median | activity change, % at 7.5 µM | hit rate 0.4% among 300,000 | AID 2094; in the data active = activity change below about -75%, passing the limit was not always enough;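 also: luminescence divided by OD600 gain over 9 h not by final OD600 alone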
HSF1 activator: increases HSF-1 driven luciferase reporter signal; activation, % at 9 µM; hit rate 1.7% among 300,000; NIH3T3-HGL HSF-1 luciferase reporter, MG132, 8 h; 100% = twice DMSO control signal;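 active = mean replicate activation of at least 50% with a set share of replicates each reaching 50%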
HSF1 inh: HSF1 inhibition; activity change, negative = inhibition, % at 7.5 µM (by protocol); NIH3T3-HGL HSE-luciferase, MG132-induced, luminescence 8 h; active compounds read low; hit rate 0.77% among 300,000; AID 2098;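 active = more than half of replicate wells show activity change below -50%, luminescence cut by over half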;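 also: luciferase reports HSF-1 transcriptional activity via heat shock element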
ALR H2O2 inh: blocks human ALR sulfhydryl oxidase activity | P55789 | purified ALR, DTT oxidation, H2O2 HRP-luminol luminescence | inhibition, % (concentration not given with the values) | hit rate 3.8% among 290,000 | AID 485317;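 active = mean replicate inhibition above about 79%, with every replicate also reaching it, limit read from the data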
Target sequence (P55789 whole entry, looked up): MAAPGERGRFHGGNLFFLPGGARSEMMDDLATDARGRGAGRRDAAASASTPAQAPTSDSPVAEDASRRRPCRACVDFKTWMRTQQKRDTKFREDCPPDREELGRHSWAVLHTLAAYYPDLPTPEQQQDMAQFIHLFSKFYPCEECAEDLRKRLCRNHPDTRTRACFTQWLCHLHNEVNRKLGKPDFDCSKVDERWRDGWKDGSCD
PHOSPHO1 inh: PHOSPHO1 (human) inhibition; Q8TCT1; recombinant PHOSPHO1, absorbance phosphatase assay; hit rate 1.1% among 290,000; AID 1565; inhibition, % at 13.3 µM; in the data active = inhibition above about 60%
core dimer inh: blocks dimerization of HCV core protein. TR-FRET GST/Flag-core106 dimerization, 1536-well. inhibition, % at 5 µM. hit rate 0.33% among 300,000;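 active = inhibition above the mean of all tested compounds plus 3 SD, set per screening campaign, cut at about 45% in these data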
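Assay system: Tagged HCV core106 pair (GST and Flag) | Buffer or medium: KF-containing HEPES buffer, pH 7.45, DTT, CHAPS, BSA | Also added: Eu donor and XL665 acceptor anti-tag antibodies | Dosing: One concentration, 5 µM, in 0.5% DMSO | Timing: 4 h at 22.5 °C | Technique: TR-FRET 671 and 617 nm emission | Repeats: Singlicate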
Numbers stand for hits; . = inactive; / = no result given. In the library only some 6.8% were active in any assay of this set; here they are far more common.

SMILES | AI-2 QS modul | HSF1 activator | HSF1 inh | ALR H2O2 inh | PHOSPHO1 inh | core dimer inh
COc1ccc(Nc2nc(NCc3ccco3)nc(N)c2[N+](=O)[O-])cc1 | . | 66 | . | . | . | .
CC(=O)Nc1ncc(Cc2cccc(Cl)c2)s1 | . | . | . | . | 60.1 | .
Cn1cnnc1SCC(=O)Nc1ccc(S(N)(=O)=O)cc1 | . | . | . | 94 | . | .
Cc1ccc(/C=c2\s/c(=C(/C#N)C(=O)N3CCCC3)n(Cc3ccco3)c2=O)s1 | . | 90.1 | . | / | . | .
O=C(NNc1cccc([N+](=O)[O-])c1)/C(=C\c1cccnc1)NC(=O)c1ccccc1 | . | . | . | 99 | . | .
CCCCC(=O)NNC(=S)NC(=O)c1ccc(C)cc1 | . | . | . | 99 | . | .
CC(C)(C)c1cc(NCCCn2ccnc2)n2ncc(-c3ccc(Cl)cc3)c2n1 | . | . | . | . | . | .
O=c1sc(/C=N/Nc2ccccc2)c(Cl)n1Cc1ccccc1 | . | 149 | . | . | . | .
CCN(CC)CCNC(=O)CS(=O)Cc1nc(-c2ccc(C)cc2)oc1C (stereo not drawn) | . | . | . | 99 | . | .
CCNC(=S)Nc1cc(OC)c(NC(=O)c2ccco2)cc1OC | . | . | . | . | . | .
Cc1ccccc1S(=O)(=O)NC(=NCc1ccc(F)cc1)c1ccccc1 | / | / | / | . | / | /
CC(=O)Nc1ccc(SCC(=O)NC(=O)c2ccc(S(=O)(=O)N(C)C)cc2)cc1 | / | / | / | 98.6 | / | /
CCCSc1nnc(CSc2nc3ccccc3s2)n1-c1ccccc1 | . | . | . | . | . | .
CCCCC1=C([O-])C2N=CC=CC2=[N+](c2ccccn2)C1=O (stereo not drawn) | . | . | . | . | . | .
Cc1ccc(N(C)S(=O)(=O)c2cccc(C(=O)Nc3nnc(C4CC4)s3)c2)cc1 | . | . | . | 95 | . | .
COc1cccc(/C=C2\CCCCC2=O)c1 | / | . | . | . | . | .
Cc1ccccc1CCNC(=O)C1CCC(=O)N(CCc2cccc(F)c2)C1 (stereo not drawn) | . | . | . | / | . | /
Cc1ccc(NC(=O)CNC(=O)c2ccc(C)o2)cc1 | . | . | . | . | . | .
CCCn1c(NC(=S)Nc2ccccc2)nc2ccccc21 | . | . | . | . | . | .
Cc1cc(NC(=O)c2ccc([N+](=O)[O-])o2)ccc1NC(=O)c1ccco1 | -94 | 72 | . | / | . | /
CCN(CCCNC(=O)CN1C(=O)COc2ccccc21)c1ccccc1 | / | / | / | 98.8 | . | .
N#CCCN(C(=O)COC(=O)CCc1c[nH]c2ccccc12)c1ccccc1 | . | . | . | . | / | .
CCN(CC)CCC(c1ccc(N(C)C)cc1)c1c(OC)cc(OC)c2ccc(=O)oc12 (stereo not drawn) | . | . | . | 99 | . | .
CC(C)c1ccc(N2C(=O)CC(Sc3ncn[nH]3)C2=O)cc1 (stereo not drawn) | . | . | . | . | 93.1 | .
O=C(O)CC/C(=C\c1cc([N+](=O)[O-])ccc1Cl)c1nc2ccccc2s1 | . | . | . | 96 | . | .
SMILES | AI-2 QS modul | HSF1 activator | HSF1 inh | ALR H2O2 inh | PHOSPHO1 inh | core dimer inh
Cc1cc(C)cc(NC(=O)c2sc3nc4n(c(=O)c3c2C)CCC4)c1 | . | . | . | . | . | .
CCN(CC)C(=O)CC(c1ccc(N(C)C)cc1)c1c(OC)cc(OC)c2ccc(=O)oc12 (stereo not drawn) | . | . | . | 98 | . | .
CC(=O)N1CCC(Nc2ccc(C)cc2)CC1 | . | . | . | 98 | . | .
Cc1ccc(C(=O)OCC(=O)N(CCc2ccccc2)Cc2ccccc2)cc1S(=O)(=O)N1CCOCC1 | . | . | . | . | / | .
Clc1ccc(C2NCCc3sccc32)cc1 (stereo not drawn) | . | . | . | . | . | .
COC(=O)[C@H](C)NC(=O)c1cc2c(cn1)[nH]c1ccccc12 | . | . | . | . | / | .
COc1ccc(CNC(=O)C(c2ccc(C)o2)N(C(=O)c2snc(C(N)=O)c2N)c2ccccc2OC)cc1 (stereo not drawn) | . | 58 | . | . | . | .
OCCCNC(=S)Nc1ccc(Br)cc1Cl | . | . | . | / | . | .
